In ChEMBL document CHEMBL2010758, “Antidotes to anthrax lethal factor intoxication. Part 3: Evaluation of core structures and further modifications to the C2-side chain” (Bioorg Med Chem Lett, 2012):
The source made the active and inactive calls. The rule behind the calls is not given here.

Tests used:
[1] = system: RAW264.7; test: Cytotoxicity against mouse RAW264.7 cells by MTT assay; format: cell-based
[2] = system: Plasma; test: Stability in plasma assessed as compound remaining at 3 hrs; format: ADME, cell-free
Method in brief: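 Compound incubated in plasma. Result given as percent of compound remaining at 3 hours.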

[3] = system: Rattus norvegicus; test: Inhibition of Anthrax LT-induced toxicity in Fischer 344 rat assessed as increase in survival at 5 mg/kg, iv administered 20 to 30 mins after LT challenge; format: functional, organism-based; parameters: dose 5 mg/kg
[4] = biological target: Matrix metalloproteinase-14 (Homo sapiens, UniProt P50281); test: Inhibition of MMP-14 using OmniMMP as substrate
[5] = biological target: Voltage-gated inwardly rectifying potassium channel KCNH2 (Homo sapiens, UniProt Q12809); test: Inhibition of human ERG by fluorescence polarization assay
[6] = Stability in rat liver microsomes assessed as compound remaining at 30 mins; format: ADME, Microsome; settings: read-out: Stability
Method in brief: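 Compound incubated with rat liver microsomes for 30 min. Result given as percent of parent compound remaining at t = 30 min.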

[7] = biological target: Matrix metalloproteinase-9 (Homo sapiens, UniProt P14780); test: Inhibition of MMP-9 using OmniMMP as substrate
[8] = biological target: Stromelysin-1 (Homo sapiens, UniProt P08254); test: Inhibition of MMP-3 using OmniMMP as substrate
[9] = Stability of the compound in presence of UGT; format: ADME
Method in brief: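 UGT (glucuronidation) stability assay, incubated for 30 min. Result given as percent of compound remaining at t = 30 min.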

[10] = biological target: Macrophage metalloelastase (Homo sapiens, UniProt P39900); test: Inhibition of MMP-12 using OmniMMP as substrate
[11] = biological target: Cytochrome P450 2D6 (Homo sapiens, UniProt P10635); test: Inhibition of CYP2D6; format: ADME
[12] = biological target: T1, Interstitial collagenase (Homo sapiens, UniProt P03956); test: Inhibition of MMP-1 using OmniMMP as substrate
T1 sequence (P03956 whole entry): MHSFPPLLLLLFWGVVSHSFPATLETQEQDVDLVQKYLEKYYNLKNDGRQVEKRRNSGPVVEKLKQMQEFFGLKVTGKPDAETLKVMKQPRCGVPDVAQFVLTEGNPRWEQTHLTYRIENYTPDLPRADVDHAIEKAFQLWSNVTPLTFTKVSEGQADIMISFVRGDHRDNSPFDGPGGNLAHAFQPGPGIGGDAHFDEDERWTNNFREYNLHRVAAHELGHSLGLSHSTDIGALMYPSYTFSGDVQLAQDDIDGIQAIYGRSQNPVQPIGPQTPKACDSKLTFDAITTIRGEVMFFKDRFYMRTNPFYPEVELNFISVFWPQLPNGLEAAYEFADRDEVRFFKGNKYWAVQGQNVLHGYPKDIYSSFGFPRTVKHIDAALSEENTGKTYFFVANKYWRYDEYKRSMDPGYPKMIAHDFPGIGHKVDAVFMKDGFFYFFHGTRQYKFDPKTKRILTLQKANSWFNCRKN

[13] = system: Rattus norvegicus; test: Inhibition of Anthrax LT-induced toxicity in Fischer 344 rat assessed as increase in survival at 2.5 mg/kg, iv administered 20 to 30 mins after LT challenge; format: functional, organism-based; parameters: dose 2.5 mg/kg
[14] = Lipophilicity, Log D of the compound; format: physicochemical; settings: octanol/water
[15] = biological target: T2, Lethal factor (Bacillus anthracis, UniProt P15917); test: Inhibition of N-terminal 6-histine tagged Bacillus anthracis LF 263-C terminal catalytic domain using MCA-KKVYPYPME-Dap(Dnp)-NH2 as substrate after 4 hrs by FRET analysis
T2 sequence (P15917 whole entry): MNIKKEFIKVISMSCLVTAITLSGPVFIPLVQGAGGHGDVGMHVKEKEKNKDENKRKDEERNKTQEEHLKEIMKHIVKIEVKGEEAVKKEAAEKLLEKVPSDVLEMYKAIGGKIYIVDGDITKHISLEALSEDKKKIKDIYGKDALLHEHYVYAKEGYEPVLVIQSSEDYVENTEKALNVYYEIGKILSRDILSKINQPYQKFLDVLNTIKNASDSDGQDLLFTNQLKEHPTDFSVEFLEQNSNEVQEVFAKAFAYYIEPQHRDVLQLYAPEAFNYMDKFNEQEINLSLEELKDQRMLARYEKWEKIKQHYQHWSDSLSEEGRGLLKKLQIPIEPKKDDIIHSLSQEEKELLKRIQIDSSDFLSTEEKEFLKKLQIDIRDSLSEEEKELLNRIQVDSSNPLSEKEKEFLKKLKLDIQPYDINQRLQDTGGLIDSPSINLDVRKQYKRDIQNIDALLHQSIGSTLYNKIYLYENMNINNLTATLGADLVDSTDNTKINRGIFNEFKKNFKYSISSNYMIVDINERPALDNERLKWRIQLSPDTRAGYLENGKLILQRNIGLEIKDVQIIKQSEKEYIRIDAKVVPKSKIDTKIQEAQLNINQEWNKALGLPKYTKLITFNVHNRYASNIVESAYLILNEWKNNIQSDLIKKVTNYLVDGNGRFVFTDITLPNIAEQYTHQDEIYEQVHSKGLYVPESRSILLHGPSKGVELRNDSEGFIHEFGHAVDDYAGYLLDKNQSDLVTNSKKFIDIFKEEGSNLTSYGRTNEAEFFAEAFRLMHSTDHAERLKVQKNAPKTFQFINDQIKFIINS

[16] = system: Rattus norvegicus; test: Inhibition of Anthrax LT-induced toxicity in Fischer 344 rat assessed as increase in survival at 1.25 mg/kg, iv administered 20 to 30 mins after LT challenge; format: functional, organism-based; parameters: dose 1.25 mg/kg
[17] = system: Oryctolagus cuniculus; test: AUC (infinity) in NZW rabbit at 10 mg/kg, sc; format: ADME, organism-based, Plasma; parameters: time infinity, dose 10 mg/kg, route subcutaneous; settings: in vivo
Method in brief: (§1)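 Single subcutaneous dose of 10 mg/kg given to NZW rabbits in DMSO:PEG400:pH 6 citrate buffer (2:10:88). Plasma drug levels were followed over time, including a 12 h sample. Tmax, Cmax, terminal (β) half-life and AUC to infinity were derived from the plasma concentration–time profile.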

[18] = system: Oryctolagus cuniculus; test: Cmax in NZW rabbit at 10 mg/kg, sc; format: ADME, organism-based; parameters: dose 10 mg/kg, route subcutaneous; settings: in vivo; method in brief: as §1
[19] = system: Oryctolagus cuniculus; test: Tmax in NZW rabbit at 10 mg/kg, sc; format: ADME, organism-based; parameters: dose 10 mg/kg, route subcutaneous; settings: in vivo; method in brief: as §1
[20] = system: Oryctolagus cuniculus; test: Terminal half life in NZW rabbit at 10 mg/kg, sc; format: ADME, organism-based; parameters: dose 10 mg/kg, route subcutaneous; settings: in vivo; method in brief: as §1
[21] = Plasma concentration in NZW rabbit at 10 mg/kg, sc at 12 hrs; format: ADME, organism-based, Oryctolagus cuniculus; parameters: dose 10 mg/kg, route subcutaneous; method in brief: as §1

Cytochrome P450 2D6, sequence (P10635 whole entry): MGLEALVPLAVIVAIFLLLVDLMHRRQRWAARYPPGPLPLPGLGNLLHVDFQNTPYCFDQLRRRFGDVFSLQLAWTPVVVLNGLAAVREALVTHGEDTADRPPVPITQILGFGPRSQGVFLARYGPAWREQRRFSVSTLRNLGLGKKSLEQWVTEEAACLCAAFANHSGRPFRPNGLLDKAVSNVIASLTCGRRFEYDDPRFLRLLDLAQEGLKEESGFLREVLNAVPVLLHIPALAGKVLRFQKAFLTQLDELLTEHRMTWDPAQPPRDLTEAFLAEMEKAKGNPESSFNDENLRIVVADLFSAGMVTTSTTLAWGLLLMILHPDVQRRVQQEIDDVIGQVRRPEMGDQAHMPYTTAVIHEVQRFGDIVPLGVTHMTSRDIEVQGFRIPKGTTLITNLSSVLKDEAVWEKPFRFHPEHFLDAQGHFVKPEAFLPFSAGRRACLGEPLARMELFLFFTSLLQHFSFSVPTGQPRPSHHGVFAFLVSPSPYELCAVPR
Stromelysin-1, sequence (P08254 whole entry): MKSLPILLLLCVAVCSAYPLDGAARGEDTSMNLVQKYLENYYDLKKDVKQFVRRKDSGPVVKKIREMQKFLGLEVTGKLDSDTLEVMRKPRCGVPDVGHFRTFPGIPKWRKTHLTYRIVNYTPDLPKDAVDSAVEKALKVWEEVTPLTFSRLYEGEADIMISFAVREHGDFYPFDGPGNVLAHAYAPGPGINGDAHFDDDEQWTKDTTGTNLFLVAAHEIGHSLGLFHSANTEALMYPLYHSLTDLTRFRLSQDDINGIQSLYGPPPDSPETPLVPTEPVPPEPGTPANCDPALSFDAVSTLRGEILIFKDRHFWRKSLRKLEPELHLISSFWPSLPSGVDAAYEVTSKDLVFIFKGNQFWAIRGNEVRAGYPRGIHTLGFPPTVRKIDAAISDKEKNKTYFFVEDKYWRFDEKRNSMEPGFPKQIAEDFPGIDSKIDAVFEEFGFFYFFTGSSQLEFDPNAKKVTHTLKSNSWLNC
Matrix metalloproteinase-9, sequence (P14780 whole entry): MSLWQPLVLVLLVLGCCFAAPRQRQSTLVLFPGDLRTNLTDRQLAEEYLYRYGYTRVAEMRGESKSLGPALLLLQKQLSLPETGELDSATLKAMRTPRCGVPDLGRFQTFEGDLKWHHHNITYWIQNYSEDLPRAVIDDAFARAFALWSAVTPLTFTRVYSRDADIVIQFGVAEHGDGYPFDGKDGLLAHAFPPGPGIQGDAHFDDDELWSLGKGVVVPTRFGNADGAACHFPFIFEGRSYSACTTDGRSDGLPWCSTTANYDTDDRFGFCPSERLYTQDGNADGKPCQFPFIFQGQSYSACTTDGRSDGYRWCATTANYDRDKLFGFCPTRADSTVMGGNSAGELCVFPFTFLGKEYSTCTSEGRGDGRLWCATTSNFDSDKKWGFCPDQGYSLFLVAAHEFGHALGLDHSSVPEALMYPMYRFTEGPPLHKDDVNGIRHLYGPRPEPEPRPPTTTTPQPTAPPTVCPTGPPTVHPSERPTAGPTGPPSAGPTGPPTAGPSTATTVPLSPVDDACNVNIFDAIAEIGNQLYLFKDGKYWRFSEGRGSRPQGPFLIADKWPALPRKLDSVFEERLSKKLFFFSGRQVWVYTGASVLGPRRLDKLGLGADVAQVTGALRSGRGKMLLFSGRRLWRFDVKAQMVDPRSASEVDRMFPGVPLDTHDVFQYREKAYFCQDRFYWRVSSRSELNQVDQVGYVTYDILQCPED
Macrophage metalloelastase, sequence (P39900 whole entry): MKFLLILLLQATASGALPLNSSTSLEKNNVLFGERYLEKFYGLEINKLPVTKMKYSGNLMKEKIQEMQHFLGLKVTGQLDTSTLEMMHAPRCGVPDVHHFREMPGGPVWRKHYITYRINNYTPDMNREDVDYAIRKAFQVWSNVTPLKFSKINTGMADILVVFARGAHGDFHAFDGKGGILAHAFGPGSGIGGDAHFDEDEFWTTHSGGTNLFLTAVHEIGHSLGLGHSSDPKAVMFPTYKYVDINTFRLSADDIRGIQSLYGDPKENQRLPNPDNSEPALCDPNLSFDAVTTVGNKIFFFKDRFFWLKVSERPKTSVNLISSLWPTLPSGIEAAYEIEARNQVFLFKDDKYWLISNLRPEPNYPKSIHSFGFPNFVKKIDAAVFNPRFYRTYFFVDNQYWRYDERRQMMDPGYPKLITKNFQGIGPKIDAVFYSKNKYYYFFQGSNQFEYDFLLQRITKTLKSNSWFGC
Voltage-gated inwardly rectifying potassium channel KCNH2, sequence (Q12809 whole entry): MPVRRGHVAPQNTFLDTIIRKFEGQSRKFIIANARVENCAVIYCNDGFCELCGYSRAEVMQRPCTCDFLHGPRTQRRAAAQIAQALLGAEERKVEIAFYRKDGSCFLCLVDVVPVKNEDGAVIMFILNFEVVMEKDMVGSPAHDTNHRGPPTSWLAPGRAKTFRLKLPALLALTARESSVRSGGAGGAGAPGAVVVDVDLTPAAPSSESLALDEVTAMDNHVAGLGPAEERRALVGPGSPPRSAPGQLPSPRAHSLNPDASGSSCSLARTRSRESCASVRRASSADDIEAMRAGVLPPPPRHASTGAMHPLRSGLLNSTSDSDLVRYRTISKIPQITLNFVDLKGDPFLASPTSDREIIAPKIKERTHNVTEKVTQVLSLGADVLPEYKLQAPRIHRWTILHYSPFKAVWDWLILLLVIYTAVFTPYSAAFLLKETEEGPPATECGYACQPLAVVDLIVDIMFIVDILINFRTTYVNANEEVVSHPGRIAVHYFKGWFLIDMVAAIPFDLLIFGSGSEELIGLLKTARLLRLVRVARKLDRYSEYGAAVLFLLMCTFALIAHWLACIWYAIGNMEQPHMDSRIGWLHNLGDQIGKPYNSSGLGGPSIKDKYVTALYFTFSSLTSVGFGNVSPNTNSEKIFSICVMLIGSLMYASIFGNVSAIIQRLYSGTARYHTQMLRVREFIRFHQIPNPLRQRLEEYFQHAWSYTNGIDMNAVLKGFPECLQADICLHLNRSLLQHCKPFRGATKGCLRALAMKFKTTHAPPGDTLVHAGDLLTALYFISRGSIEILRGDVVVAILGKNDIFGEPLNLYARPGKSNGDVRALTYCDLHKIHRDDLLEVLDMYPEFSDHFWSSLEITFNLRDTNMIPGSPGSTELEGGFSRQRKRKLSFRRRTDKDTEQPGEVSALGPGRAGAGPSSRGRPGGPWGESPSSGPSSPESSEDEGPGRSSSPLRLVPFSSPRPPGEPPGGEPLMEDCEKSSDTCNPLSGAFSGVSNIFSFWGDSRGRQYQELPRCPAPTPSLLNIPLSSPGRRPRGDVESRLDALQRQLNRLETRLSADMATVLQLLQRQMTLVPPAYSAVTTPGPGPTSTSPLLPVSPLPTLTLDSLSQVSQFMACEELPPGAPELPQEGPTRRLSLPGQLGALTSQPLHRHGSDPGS

Compound: Cc1cc(N[C@H](CCCCNCc2ccc(F)cc2)C(=O)NO)cc(C)c1F
- CC50 [1]: 61 µM
- Stability [2]: 90%
- Survival increase (active/not active) [3]: Active
- Ki [4]: > 50 µM
- IC50 [5]: 1230 nM
- remaining at 0.5 h [6]: 60%
- Ki [7]: > 50 µM
- Ki [8]: > 50 µM
- Stability [9]: 38%
- Ki [10]: > 50 µM
- IC50 [11]: 1350 nM
- Ki [12]: > 50 µM
- inhibition [13]: Active
- logD [14]: 2.3

Compound: CO[C@H](C[C@H](CCCCNCc1ccc(F)cc1)C(=O)NO)c1ccc(F)cc1
- CC50 [1]: 55 µM
- Survival increase (active/not active) [3]: Active
- Ki [4]: > 50 µM
- remaining at 0.5 h [6]: 91%
- Ki [7]: 21 µM
- Ki [8]: > 50 µM
- Stability [9]: 99%
- Ki [10]: 2.3 µM
- Ki [12]: 33 µM
- logD [14]: 2.4

Compound: Cc1cc(O[C@H](CCCCNCc2ccc(F)cc2)C(=O)NO)cc(C)c1F
- CC50 [1]: 26 µM
- Stability [2]: 61%
- Survival increase (active/not active) [3]: inactive
- Ki [4]: > 50 µM
- IC50 [5]: 790 nM
- remaining at 0.5 h [6]: 3%
- Ki [7]: > 50 µM
- Ki [8]: > 50 µM
- Stability [9]: 76%
- Ki [10]: > 50 µM
- IC50 [11]: 230 nM
- Ki [12]: > 50 µM
- logD [14]: 3.1

Compound: Cc1cc(C[C@H](CCCCNCc2ccc(F)cc2)C(=O)NO)cc(C)c1F
- CC50 [1]: 16 µM
- Stability [2]: 100%
- Survival increase (active/not active) [3]: Active
- Ki [4]: > 50 µM
- IC50 [5]: 4650 nM
- remaining at 0.5 h [6]: 18%
- Ki [7]: > 50 µM
- Ki [8]: > 50 µM
- Stability [9]: 79%
- Ki [10]: > 50 µM
- IC50 [11]: 20 nM
- Ki [12]: > 50 µM
- inhibition [13]: Active
- logD [14]: 2.2

Compound: Cc1cc(C[C@H](CCCCN[C@H](C)c2ccc(F)cc2)C(=O)NO)cc(C)c1F
- Ki [15]: 0.3 nM

Compound: Cc1cc(C[C@H](CCCCN[C@@H](C)c2ccc(F)cc2)C(=O)NO)cc(C)c1F
- Ki [15]: 0.49 nM

Compound: CC[C@@H](NCCCC[C@@H](Cc1cc(C)c(F)c(C)c1)C(=O)NO)c1ccc(F)cc1
- Ki [15]: 0.04 nM

Compound: CC[C@H](NCCCC[C@@H](Cc1cc(C)c(F)c(C)c1)C(=O)NO)c1ccc(F)cc1
- Ki [15]: 0.11 nM

Compound: Cc1cc(C[C@H](CCCCN[C@H](CC(C)C)c2ccc(F)cc2)C(=O)NO)cc(C)c1F
- Ki [15]: 0.23 nM

Compound: Cc1cc(C[C@H](CCCCN[C@@H](CC(C)C)c2ccc(F)cc2)C(=O)NO)cc(C)c1F
- Ki [15]: 1.3 nM

Compound: Cc1cc(C[C@H](CCCCN[C@H](Cc2ccccc2)c2ccc(F)cc2)C(=O)NO)cc(C)c1F
- Ki [15]: 0.6 nM

Compound: Cc1cc(C[C@H](CCCCN[C@@H](Cc2ccccc2)c2ccc(F)cc2)C(=O)NO)cc(C)c1F
- Ki [15]: 2 nM

Compound: CCC(NCCCC[C@@H](Cc1cc(C)c(F)c(C)c1)C(=O)NO)c1ccc(F)cc1 (mixture of isomers)
- CC50 [1]: 15 µM
- Stability [2]: 95%
- inhibition [16]: Active
- Ki [15]: 0.31 nM
- Survival increase (active/not active) [3]: Active
- Ki [4]: > 50 µM
- remaining at 0.5 h [6]: 55%
- Ki [7]: > 50 µM
- Ki [8]: > 50 µM
- Stability [9]: 100%
- Ki [10]: > 50 µM
- IC50 [11]: 80 nM
- Ki [12]: > 50 µM
- inhibition [13]: Active
- logD [14]: 2.9

Compound: CCC(NCCCC[C@@H](Nc1cc(C)c(F)c(C)c1)C(=O)NO)c1ccc(F)cc1 (mixture of isomers)
- CC50 [1]: 32 µM
- Stability [2]: 84%
- inhibition [16]: inactive
- Ki [15]: 0.17 nM
- Survival increase (active/not active) [3]: Active
- Ki [4]: > 50 µM
- IC50 [5]: 950 nM
- remaining at 0.5 h [6]: 75%
- Ki [7]: > 50 µM
- Ki [8]: > 50 µM
- Stability [9]: 74%
- Ki [10]: > 50 µM
- IC50 [11]: 240 nM
- Ki [12]: > 50 µM
- inhibition [13]: Active
- logD [14]: 3.3

Compound: CCC(NCCCC[C@@H](Oc1cc(C)c(F)c(C)c1)C(=O)NO)c1ccc(F)cc1 (mixture of isomers)
- CC50 [1]: 21 µM
- Stability [2]: 38%
- Ki [15]: 1 nM
- Survival increase (active/not active) [3]: Active
- Ki [4]: > 50 µM
- remaining at 0.5 h [6]: 7%
- Ki [7]: > 50 µM
- Ki [8]: > 50 µM
- Stability [9]: 75%
- Ki [10]: > 50 µM
- Ki [12]: > 50 µM
- logD [14]: 3.3

Compound: CCC(NCCCC[C@@H](C[C@@H](OC)c1ccc(F)cc1)C(=O)NO)c1ccc(F)cc1 (mixture of isomers)
- CC50 [1]: 35 µM
- Stability [2]: 94%
- AUC [17]: 2637.6 ng·h/mL
- Cmax [18]: 1300 nM
- Tmax [19]: 18 min
- Ki [15]: 0.27 nM
- Survival increase (active/not active) [3]: Active
- Ki [4]: > 50 µM
- remaining at 0.5 h [6]: 75%
- Ki [7]: 11 µM
- Ki [8]: 31 µM
- Stability [9]: 100%
- Ki [10]: 12 µM
- beta t1/2 [20]: 5.3 h
- IC50 [11]: 160 nM
- Ki [12]: 47 µM
- inhibition [13]: Active
- logD [14]: 2.9
- concentration at 12 h [21]: 79 nM
